For data set [1], the system named is Cynomolgus monkey. Kind of data set: Agonist activity at […] in cynomolgus monkey assessed as increase of serum IFNalpha level at 0.3 mg/kg, po after 1 to 24 hrs by ELISA. Format: functional, Macaca fascicularis. The method, boiled down: (§1)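 Healthy male cynomolgus monkeys, n = 3 per group, dosed either by 30 min iv infusion or orally. Serum was sampled predose and at 1, 2, 4, 8, 12 and 24 h postdose. IFN-α was measured by species-specific ELISA (limit of detection 130 pg/mL) and reported as mean peak serum level ± SD.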
A general note: In an ELISA, binding on a coated surface is turned into a signal by an enzyme label.

The nature of data set [2]: Half life in mouse liver microsomes. The data set is classed as ADME, Microsome. On the technique in general: Microsomes from liver hold many membrane-bound enzymes, among them those of drug oxidation.
The subject of data set [3] is Cynomolgus monkey. The data set can be described thus: Agonist activity at […] in cynomolgus monkey assessed as increase of serum IFNalpha level at 0.1 mg/kg, po after 1 to 24 hrs by ELISA. Format: functional, Macaca fascicularis. The method, boiled down:
as §1

Data set [4] in a line: Half life in rat liver microsomes. Format: ADME, Microsome.
Data set [5] deals with T1, Toll-like receptor 7 (Homo sapiens) (UniProt Q9NYK1).
T1 sequence (whole entry): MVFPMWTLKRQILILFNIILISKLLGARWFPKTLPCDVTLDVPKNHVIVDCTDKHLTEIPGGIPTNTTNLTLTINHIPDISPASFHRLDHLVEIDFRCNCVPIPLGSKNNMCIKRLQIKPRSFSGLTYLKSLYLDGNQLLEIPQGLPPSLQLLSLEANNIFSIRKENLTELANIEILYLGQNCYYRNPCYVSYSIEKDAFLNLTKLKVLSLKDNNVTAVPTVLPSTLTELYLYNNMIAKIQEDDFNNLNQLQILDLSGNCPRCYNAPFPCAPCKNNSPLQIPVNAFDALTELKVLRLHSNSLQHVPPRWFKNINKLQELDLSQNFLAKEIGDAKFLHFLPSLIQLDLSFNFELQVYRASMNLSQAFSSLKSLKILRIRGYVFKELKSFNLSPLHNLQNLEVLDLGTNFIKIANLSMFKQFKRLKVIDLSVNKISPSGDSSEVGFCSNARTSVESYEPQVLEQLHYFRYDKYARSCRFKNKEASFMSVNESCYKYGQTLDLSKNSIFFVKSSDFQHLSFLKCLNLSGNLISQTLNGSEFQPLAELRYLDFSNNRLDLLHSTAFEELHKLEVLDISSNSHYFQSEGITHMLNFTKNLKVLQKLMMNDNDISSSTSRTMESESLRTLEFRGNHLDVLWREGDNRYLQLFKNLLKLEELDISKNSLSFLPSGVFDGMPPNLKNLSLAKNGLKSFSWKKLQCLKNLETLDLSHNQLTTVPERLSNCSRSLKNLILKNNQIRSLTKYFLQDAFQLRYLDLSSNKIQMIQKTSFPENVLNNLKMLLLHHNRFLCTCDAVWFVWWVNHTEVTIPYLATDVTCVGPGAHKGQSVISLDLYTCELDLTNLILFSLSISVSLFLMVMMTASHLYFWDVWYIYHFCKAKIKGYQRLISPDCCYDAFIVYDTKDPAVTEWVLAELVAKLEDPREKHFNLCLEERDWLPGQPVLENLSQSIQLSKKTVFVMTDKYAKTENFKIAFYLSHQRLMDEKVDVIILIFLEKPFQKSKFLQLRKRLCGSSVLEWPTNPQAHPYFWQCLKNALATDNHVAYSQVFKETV
Kind of data set: Agonist activity at TLR7-mediated IFNalpha production in human PBMC assessed as minimum concentration of compound necessary to generate >3 fold of cytokine levels relative to control. Put shortly: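 Cryopreserved PBMCs from leukapheresis of a single healthy human donor, chosen as a consistent, robust responder to TLR7 agonist stimulation. Cells were incubated with compound for 24 h over an eight-point concentration range. Secreted IFN-α was measured to build dose-response curves. MEC was taken as the lowest concentration giving cytokine levels ≥3-fold over untreated control cultures.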

A short description of data set [6]: Half life in human liver microsomes. Format: ADME, Microsome.
Data set [7] in a line: Cmax in cynomolgus monkey at 2 mg/kg, po. The data set is classed as ADME, organism-based, Macaca fascicularis. Also noted: dose 2 mg/kg, route oral. As to conditions: in vivo. The method, boiled down:
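Male cynomolgus monkeys, n = 3 per group, received a 30 min iv infusion or an oral dose. Compound was measured in serum (limit of quantitation 0.04 ng/mL), and Cmax is reported as the group mean.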

A further data set is filed under the species Homo sapiens. The data set can be described thus: Selectivity ratio of MEC for TLR8-mediated TNFalpha production in human PBMC to MEC for TLR7-mediated IFNalpha production in human PBMC. Put shortly:
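Cryopreserved human PBMCs came from leukapheresis of a single healthy donor selected as a consistent responder. Cells were incubated with compound for 24 h over an eight-point concentration range, and cytokine release was measured. MEC is the lowest concentration giving cytokine levels at least 3-fold above untreated cultures, determined per cytokine.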

For data set [8], the system named is Cynomolgus monkey. The data set can be described thus: Agonist activity at […] in cynomolgus monkey assessed as increase of serum IFNalpha level at 2 mg/kg, po after 1 to 24 hrs by ELISA. Format: functional, Macaca fascicularis. The method, boiled down: as §1
For data set [9], the system named is Cynomolgus monkey. The data set can be described thus: Agonist activity at […] in cynomolgus monkey assessed as increase of serum IFNalpha level at 1 mg/kg, po after 1 to 24 hrs by ELISA. Format: functional, Macaca fascicularis. The method, boiled down:
as §1

Data set [10] relates to Cynomolgus monkey. Kind of data set: Agonist activity at […] in cynomolgus monkey assessed as increase of serum TNFalpha level at 2 mg/kg after 1 to 24 hrs by ELISA.

What is called half-life is how long it takes for the measured level to halve. A word on the Cmax: it is the maximum level reached in the sampled fluid or tissue.

Regarding `CCCCOc1nc(N)c2c(n1)N(Cc1cccc(CN3CCCC3)c1)CC(=O)N2` [VESATOLIMOD], the Activity was found to be 763 pg/mL in the data set on Cynomolgus monkey [1]; 140 pg/mL with Cynomolgus monkey [3]; 119000 pg/mL in the data set on Cynomolgus monkey [8]; 22367 pg/mL in the data set on Cynomolgus monkey [9]; 578 pg/mL in the data set on Cynomolgus monkey [10]. Besides, the half-life in data set [2] came out at 4.9 min; in [4], 5.4 min; in data set [6], 30.5 min. Besides, in [5], the MEC was determined as 3 nM. Further, the Cmax in data set [7] worked out at 66.4 ng/mL. The Ratio in the data set listed under Homo sapiens worked out at 100.

For the origin of these results see ChEMBL document CHEMBL2424598, “Identification and optimization of pteridinone Toll-like receptor 7 (TLR7) agonists for the oral treatment of viral hepatitis” (J Med Chem, 2013).
